Laboratory results published in ChEMBL document CHEMBL1131099, “Biologically active oligodeoxyribonucleotides. 5. 5'-End-substituted d(TGGGAG) possesses anti-human immunodeficiency virus type 1 activity by forming a G-quadruplex structure” (J Med Chem, 1998).

Columns and labels:
[1] = test system: MT4; test: In vitro inhibitory activity for cytopathicities induced by HIV-1III B against MT-4 cells.; type: functional, cell-based; conditions: Homo sapiens
In short: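 Exponentially growing MT-4 cells were pelleted (140g, 5 min), infected in a small volume of RPMI-1640 with 100 TCID50 HIV-1 IIIB for 1 h, washed, and plated at 2.5 × 10⁴ cells/well with serial oligonucleotide dilutions. Viability was read by MTT at day 6. IC50 was taken from dose-response curves, as the mean of duplicate or quadruplicate ± SD.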

[2] = test system: MT4; test: Cytotoxicity was measured against MT-4 cells using MTT assay.; type: functional; conditions: Homo sapiens

Row | SMILES | IC50 [1] [µM] | CC50 [2] [µM]
1 | Cc1cn([C@H]2C[C@H](OP(=O)(O)OC[C@H]3O[C@@H](n4cnc5c(=O)[nH]c(N)nc54)C[C@@H]3OP(=O)(O)OC[C@H]3O[C@@H](n4cnc5c(=O)[nH]c(N)nc54)C[C@@H]3OP(=O)(O)OC[C@H]3O[C@@H](n4cnc5c(=O)[nH]c(N)nc54)CC3OP(=O)(O)OC[C@H]3O[C@@H](n4cnc5c(N)ncnc54)C[C@@H]3OP(=O)(O)OC[C@H]3O[C@@H](n4cnc5c(=O)[nH]c(N)nc54)C[C@@H]3O[Si](c3ccccc3)(c3ccccc3)C(C)(C)C)[C@@H](CO[Si](c3ccccc3)(c3ccccc3)C(C)(C)C)O2)c(=O)[nH]c1=O (stereo partly specified) | 6 | > 40
2 | Cc1cn([C@H]2C[C@H](OP(=O)(O)OC[C@H]3O[C@@H](n4cc(C)c(=O)[nH]c4=O)C[C@@H]3OP(=O)(O)OC[C@H]3O[C@@H](n4cc(C)c(=O)[nH]c4=O)C[C@@H]3OP(=O)(O)OC[C@H]3O[C@@H](n4cc(C)c(=O)[nH]c4=O)C[C@@H]3OP(=O)(O)OC[C@H]3O[C@@H](n4cc(C)c(=O)[nH]c4=O)C[C@@H]3OP(=O)(O)OC[C@H]3O[C@@H](n4cc(C)c(=O)[nH]c4=O)C[C@@H]3O)[C@@H](COCc3ccc(OCc4ccccc4)c(OCc4ccccc4)c3)O2)c(=O)[nH]c1=O | > 24 | > 24
3 | Cc1cn([C@H]2C[C@H](OP(=O)(O)OC[C@H]3O[C@@H](n4cnc5c(O)nc(N)nc54)C[C@@H]3OP(=O)(O)OC[C@H]3O[C@@H](n4cnc5c(O)nc(N)nc54)C[C@@H]3O)[C@@H](COCc3ccc(OCc4ccccc4)c(OCc4ccccc4)c3)O2)c(=O)[nH]c1=O | > 70 | > 70
4 | COc1ccc(C(OC[C@H]2O[C@@H](n3cc(C)c(=O)[nH]c3=O)C[C@@H]2OP(=O)(O)OC[C@H]2O[C@@H](n3cnc4c(=O)[nH]c(N)nc43)C[C@@H]2OP(=O)(O)OC[C@H]2O[C@@H](n3cnc4c(=O)[nH]c(N)nc43)C[C@@H]2OP(=O)(O)OC[C@H]2O[C@@H](n3cnc4c(=O)[nH]c(N)nc43)C[C@@H]2OP(=O)(O)OC[C@H]2O[C@@H](n3cnc4c(N)ncnc43)C[C@@H]2OP(=O)(O)OC[C@H]2O[C@@H](n3cnc4c(=O)[nH]c(N)nc43)C[C@@H]2O)(c2ccccc2)c2ccc(OC)cc2)cc1 | 1 | 38
5 | Cc1cn([C@H]2C[C@H](OP(=O)(O)OC[C@H]3O[C@@H](n4cnc5c(=O)[nH]c(N)nc54)C[C@@H]3OP(=O)(O)OC[C@H]3O[C@@H](n4cnc5c(=O)[nH]c(N)nc54)C[C@@H]3OP(=O)(O)OC[C@H]3O[C@@H](n4cnc5c(=O)[nH]c(N)nc54)C[C@@H]3OP(=O)(O)OC[C@H]3O[C@@H](n4cnc5c(N)ncnc54)C[C@@H]3OP(=O)(O)OC[C@H]3O[C@@H](n4cnc5c(=O)[nH]c(N)nc54)C[C@@H]3O)[C@@H](CO)O2)c(=O)[nH]c1=O | > 40 | > 40
6 | Cc1cn([C@H]2C[C@H](OP(=O)(O)OC[C@H]3O[C@@H](n4cnc5c(=O)[nH]c(N)nc54)C[C@@H]3OP(=O)(O)OC[C@H]3O[C@@H](n4cnc5c(=O)[nH]c(N)nc54)C[C@@H]3OP(=O)(O)OC[C@H]3O[C@@H](n4cnc5c(=O)[nH]c(N)nc54)C[C@@H]3OP(=O)(O)OC[C@H]3O[C@@H](n4cnc5c(N)ncnc54)C[C@@H]3OP(=O)(O)OC[C@H]3O[C@@H](n4cnc5c(=O)[nH]c(N)nc54)C[C@@H]3O)[C@@H](COC3(c4ccccc4)c4ccccc4Oc4ccccc43)O2)c(=O)[nH]c1=O | 0.95 | > 40
7 | Cc1cn([C@H]2C[C@H](OP(=O)(O)OC[C@H]3O[C@@H](n4cc(C)c(=O)[nH]c4=O)C[C@@H]3OP(=O)(O)OC[C@H]3O[C@@H](n4cnc5c(=O)[nH]c(N)nc54)C[C@@H]3OP(=O)(O)OC[C@H]3O[C@@H](n4cnc5c(=O)[nH]c(N)nc54)C[C@@H]3OP(=O)(O)OC[C@H]3O[C@@H](n4cnc5c(=O)[nH]c(N)nc54)C[C@@H]3OP(=O)(O)OC[C@H]3O[C@@H](n4cnc5c(=O)[nH]c(N)nc54)C[C@@H]3O)[C@@H](COCc3ccc(OCc4ccccc4)c(OCc4ccccc4)c3)O2)c(=O)[nH]c1=O | 0.56 | > 40
8 | Cc1cn([C@H]2C[C@H](OP(=O)(O)OC[C@H]3O[C@@H](n4cnc5c(=O)[nH]c(N)nc54)C[C@@H]3OP(=O)(O)OC[C@H]3O[C@@H](n4cc(C)c(=O)[nH]c4=O)C[C@@H]3OP(=O)(O)OC[C@H]3O[C@@H](n4cnc5c(=O)[nH]c(N)nc54)C[C@@H]3OP(=O)(O)OC[C@H]3O[C@@H](n4cnc5c(N)ncnc54)C[C@@H]3OP(=O)(O)OC[C@H]3O[C@@H](n4cnc5c(=O)[nH]c(N)nc54)C[C@@H]3O)[C@@H](COCc3ccc(OCc4ccccc4)c(OCc4ccccc4)c3)O2)c(=O)[nH]c1=O | > 24 | > 24
9 | Cc1cn([C@H]2C[C@H](OP(=O)(O)OC[C@H]3O[C@@H](n4cnc5c(=O)[nH]c(N)nc54)C[C@@H]3OP(=O)(O)OC[C@H]3O[C@@H](n4cnc5c(=O)[nH]c(N)nc54)C[C@@H]3OP(=O)(O)OC[C@H]3O[C@@H](n4cnc5c(=O)[nH]c(N)nc54)C[C@@H]3OP(=O)(O)OC[C@H]3O[C@@H](n4cnc5c(N)ncnc54)C[C@@H]3OP(=O)(O)OC[C@H]3O[C@@H](n4cnc5c(=O)[nH]c(N)nc54)C[C@@H]3O)[C@@H](COCc3ccc(OCc4ccccc4)cc3)O2)c(=O)[nH]c1=O | 1.9 | > 40
10 | Cc1cn([C@H]2C[C@H](OP(=O)(O)OC[C@H]3O[C@@H](n4cnc5c(=O)[nH]c(N)nc54)C[C@@H]3OP(=O)(O)OC[C@H]3O[C@@H](n4cnc5c(=O)[nH]c(N)nc54)C[C@@H]3OP(=O)(O)OC[C@H]3O[C@@H](n4cnc5c(=O)[nH]c(N)nc54)C[C@@H]3OP(=O)(O)OC[C@H]3O[C@@H](n4cnc5c(N)ncnc54)C[C@@H]3OP(=O)(O)OC[C@H]3O[C@@H](n4cnc5c(=O)[nH]c(N)nc54)C[C@@H]3O)[C@@H](COCc3ccc(-c4ccccc4)cc3)O2)c(=O)[nH]c1=O | 2.8 | > 40
11 | Cc1cn([C@H]2C[C@H](OP(=O)(O)OC[C@H]3O[C@@H](n4cnc5c(=O)[nH]c(N)nc54)C[C@@H]3OP(=O)(O)OC[C@H]3O[C@@H](n4cnc5c(=O)[nH]c(N)nc54)C[C@@H]3OP(=O)(O)OC[C@H]3O[C@@H](n4cnc5c(=O)[nH]c(N)nc54)C[C@@H]3OP(=O)(O)OC[C@H]3O[C@@H](n4cnc5c(N)ncnc54)C[C@@H]3OP(=O)(O)OC[C@H]3O[C@@H](n4cnc5c(=O)[nH]c(N)nc54)C[C@@H]3O[Si](c3ccccc3)(c3ccccc3)C(C)(C)C)[C@@H](CO)O2)c(=O)[nH]c1=O | > 40 | 7.7
12 | Cc1cn([C@H]2C[C@H](OP(=O)(O)OC[C@H]3O[C@@H](n4cc(C)c(=O)[nH]c4=O)C[C@@H]3OP(=O)(O)OC[C@H]3O[C@@H](n4cnc5c(O)nc(N)nc54)C[C@@H]3OP(=O)(O)OC[C@H]3O[C@@H](n4cnc5c(O)nc(N)nc54)C[C@@H]3OP(=O)(O)OC[C@H]3O[C@@H](n4cnc5c(O)nc(N)nc54)C[C@@H]3O)[C@@H](COCc3ccc(OCc4ccccc4)c(OCc4ccccc4)c3)O2)c(=O)[nH]c1=O | > 40 | 40
13 | Cc1cn([C@H]2C[C@H](OP(=O)(O)OC[C@H]3O[C@@H](n4cnc5c(=O)[nH]c(N)nc54)C[C@@H]3OP(=O)(O)OC[C@H]3O[C@@H](n4cnc5c(=O)[nH]c(N)nc54)C[C@@H]3OP(=O)(O)OC[C@H]3O[C@@H](n4cnc5c(=O)[nH]c(N)nc54)C[C@@H]3OP(=O)(O)OC[C@H]3O[C@@H](n4cnc5c(=O)[nH]c(N)nc54)C[C@@H]3O)[C@@H](COCc3ccc(OCc4ccccc4)c(OCc4ccccc4)c3)O2)c(=O)[nH]c1=O | 0.66 | > 40
14 | Cc1cn([C@H]2C[C@H](OP(=O)(O)OC[C@H]3O[C@@H](n4cnc5c(=O)[nH]c(N)nc54)C[C@@H]3OP(=O)(O)OC[C@H]3O[C@@H](n4cnc5c(=O)[nH]c(N)nc54)C[C@@H]3OP(=O)(O)OC[C@H]3O[C@@H](n4cnc5c(=O)[nH]c(N)nc54)C[C@@H]3OP(=O)(O)OC[C@H]3O[C@@H](n4cnc5c(N)ncnc54)C[C@@H]3OP(=O)(O)OC[C@H]3O[C@@H](n4cnc5c(=O)[nH]c(N)nc54)C[C@@H]3O)[C@@H](CO[Si](C)(C)C(C)(C)C)O2)c(=O)[nH]c1=O | > 40 | 1.2
15 | Cc1cn([C@H]2C[C@H](OP(=O)(O)OC[C@H]3O[C@@H](n4cnc5c(=O)[nH]c(N)nc54)C[C@@H]3OP(=O)(O)OC[C@H]3O[C@@H](n4cnc5c(=O)[nH]c(N)nc54)C[C@@H]3OP(=O)(O)OC[C@H]3O[C@@H](n4cnc5c(=O)[nH]c(N)nc54)C[C@@H]3OP(=O)(O)OC[C@H]3O[C@@H](n4cnc5c(N)ncnc54)C[C@@H]3OP(=O)(O)OC[C@H]3O[C@@H](n4cnc5c(=O)[nH]c(N)nc54)C[C@@H]3O)[C@@H](CO[Si](c3ccccc3)(c3ccccc3)C(C)(C)C)O2)c(=O)[nH]c1=O | 0.88 | > 40
16 | Cc1cn([C@H]2C[C@H](OP(=O)(O)OC[C@H]3O[C@@H](n4cnc5c(=O)[nH]c(N)nc54)C[C@@H]3OP(=O)(O)OC[C@H]3O[C@@H](n4cnc5c(=O)[nH]c(N)nc54)C[C@@H]3OP(=O)(O)OC[C@H]3O[C@@H](n4cnc5c(=O)[nH]c(N)nc54)C[C@@H]3OP(=O)(O)OC[C@H]3O[C@@H](n4cnc5c(N)ncnc54)C[C@@H]3OP(=O)(O)OC[C@H]3O[C@@H](n4cnc5c(=O)[nH]c(N)nc54)C[C@@H]3O)[C@@H](COC(c3ccccc3)c3ccccc3)O2)c(=O)[nH]c1=O | 4.3 | > 40
17 | Cc1cn([C@H]2C[C@H](OP(=O)(O)OC[C@H]3O[C@@H](n4cnc5c(=O)[nH]c(N)nc54)C[C@@H]3OP(=O)(O)OC[C@H]3O[C@@H](n4cnc5c(=O)[nH]c(N)nc54)C[C@@H]3OP(=O)(O)OC[C@H]3O[C@@H](n4cnc5c(=O)[nH]c(N)nc54)C[C@@H]3OP(=O)(O)OC[C@H]3O[C@@H](n4cnc5c(N)ncnc54)C[C@@H]3OP(=O)(O)OC[C@H]3O[C@@H](n4cnc5c(=O)[nH]c(N)nc54)C[C@@H]3O)[C@@H](COC3(c4ccccc4)c4ccccc4-c4ccccc43)O2)c(=O)[nH]c1=O | 1.3 | > 40
18 | Cc1cn([C@H]2C[C@H](OP(=O)(O)OC[C@H]3O[C@@H](n4cnc5c(=O)[nH]c(N)nc54)C[C@@H]3OP(=O)(O)OC[C@H]3O[C@@H](n4cnc5c(=O)[nH]c(N)nc54)C[C@@H]3OP(=O)(O)OC[C@H]3O[C@@H](n4cnc5c(=O)[nH]c(N)nc54)C[C@@H]3OP(=O)(O)OC[C@H]3O[C@@H](n4cnc5c(N)ncnc54)C[C@@H]3OP(=O)(O)OC[C@H]3O[C@@H](n4cnc5c(=O)[nH]c(N)nc54)C[C@@H]3O)[C@@H](COCc3ccccc3-c3ccccc3)O2)c(=O)[nH]c1=O | 1.2 | > 40
